Laboratory results taken from ChEMBL document CHEMBL1641571, “Karavilagenin C derivatives as antimalarials” (Bioorg Med Chem, 2011).

How the values were obtained:
Plasmodium falciparum [1] = assay: Antimalarial activity against chloroquine-sensitive Plasmodium falciparum 3D7 infected in erythrocytes after 48 hrs by SYBR Green 1-based fluorescence assay; assay type: functional, organism-based; settings: 3D7, 48 h
Plasmodium falciparum [2] = assay: Antimalarial activity against chloroquine-resistant Plasmodium falciparum Dd2 infected in erythrocytes after 48 hrs by SYBR Green 1-based fluorescence assay; assay type: functional, organism-based; settings: Dd2, 48 h
MCF7 = assay: Cytotoxicity against human MCF7 cells after 24 hrs by MTT assay; assay type: functional, cell-based; settings: MCF7, 24 h
Method in brief: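 MCF-7 breast cancer cells grown in RPMI 1640 with 10% heat-inactivated horse serum, 2 mM L-glutamine and antibiotics, 5% CO2, 37 °C. 2 × 10^4 cells per well exposed to increasing compound concentrations for 24 h at 37 °C. MTT added (5 mg/mL stock), 4 h, then 10% SDS overnight. OD read at 550 nm (ref 630 nm). IC50 from growth inhibition; mean ± SD, three experiments.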

[3] = Selectivity index, ratio of IC50 for human MCF7 cells to IC50 for chloroquine-sensitive Plasmodium falciparum 3D7; assay type: toxicity, cell-based; settings: read-out: Ratio IC50
[4] = Selectivity index, ratio of IC50 for human MCF7 cells to IC50 for chloroquine-resistant Plasmodium falciparum Dd2; assay type: toxicity, cell-based; settings: read-out: Ratio IC50

## CO[C@H]1C=C2[C@@H](CC[C@H](O)C2(C)C)[C@]2(C)C[C@@H](O)[C@]3(C)[C@@H]([C@H](C)C[C@@H](O)C=C(C)C)CC[C@@]3(C)[C@H]12 [CUCURBALSAMINOL C]
Plasmodium falciparum [1]
  IC50: 52.7 µM
Plasmodium falciparum [2]
  IC50: 67.6 µM
MCF7
  IC50: 43.3 µM
[3]
  selectivity ratio: 0.8
[4]
  selectivity ratio: 0.6

## CO[C@H]1C=C2[C@@H](CC[C@H](O)C2(C)C)[C@]2(C)CC[C@]3(C)[C@@H]([C@H](C)C[C@@H](O)C=C(C)C)CC[C@@]3(C)[C@H]12 [KARAVELAGENIN C]
Plasmodium falciparum [1]
  IC50: 10.4 µM
Plasmodium falciparum [2]
  IC50: 11.2 µM
MCF7
  IC50: 16.7 µM
[3]
  selectivity ratio: 1.6
[4]
  selectivity ratio: 1.4

## CO[C@H]1C=C2[C@@H](CC[C@H](O)C2(C)C)[C@]2(C)CC[C@]3(C)[C@@H]([C@H](C)C[C@H](C=C(C)C)OC(C)=O)CC[C@@]3(C)[C@H]12 [KARAVOATE A]
Plasmodium falciparum [1]
  IC50: 6.7 µM
Plasmodium falciparum [2]
  IC50: 9.2 µM
MCF7
  IC50: 22.9 µM
[3]
  selectivity ratio: 3.4
[4]
  selectivity ratio: 2.5

## CO[C@H]1C=C2[C@@H](CC[C@H](OC(C)=O)C2(C)C)[C@]2(C)CC[C@]3(C)[C@@H]([C@H](C)C[C@H](C=C(C)C)OC(C)=O)CC[C@@]3(C)[C@H]12 [KARAVOATE B]
Plasmodium falciparum [1]
  IC50: 0.5 µM
Plasmodium falciparum [2]
  IC50: 0.5 µM
MCF7
  IC50: 68.1 µM
[3]
  selectivity ratio: 151
[4]
  selectivity ratio: 126

## CCC(=O)O[C@@H](C=C(C)C)C[C@@H](C)[C@H]1CC[C@@]2(C)[C@@H]3[C@@H](OC)C=C4[C@@H](CC[C@H](O)C4(C)C)[C@]3(C)CC[C@]12C [KARAVOATE C]
Plasmodium falciparum [1]
  IC50: 5.1 µM
Plasmodium falciparum [2]
  IC50: 22 µM
MCF7
  IC50: 19.1 µM
[3]
  selectivity ratio: 3.7
[4]
  selectivity ratio: 0.9

## CCC(=O)O[C@H]1CC[C@@H]2C(=C[C@H](OC)[C@@H]3[C@@]2(C)CC[C@]2(C)[C@@H]([C@H](C)C[C@H](C=C(C)C)OC(=O)CC)CC[C@@]32C)C1(C)C [KARAVOATE D]
Plasmodium falciparum [1]
  IC50: 1.5 µM
Plasmodium falciparum [2]
  IC50: 0.4 µM
MCF7
  IC50: > 133 µM
[3]
  selectivity ratio: > 89
[4]
  selectivity ratio: > 350

## CCCC(=O)O[C@@H](C=C(C)C)C[C@@H](C)[C@H]1CC[C@@]2(C)[C@@H]3[C@@H](OC)C=C4[C@@H](CC[C@H](O)C4(C)C)[C@]3(C)CC[C@]12C [KARAVOATE E]
Plasmodium falciparum [1]
  IC50: 3.5 µM
Plasmodium falciparum [2]
  IC50: 0.6 µM
MCF7
  IC50: 73.8 µM
[3]
  selectivity ratio: 20.8
[4]
  selectivity ratio: 116

## CCCC(=O)O[C@H]1CC[C@@H]2C(=C[C@H](OC)[C@@H]3[C@@]2(C)CC[C@]2(C)[C@@H]([C@H](C)C[C@H](C=C(C)C)OC(=O)CCC)CC[C@@]32C)C1(C)C [KARAVOATE F]
Plasmodium falciparum [1]
  IC50: 6.9 µM
Plasmodium falciparum [2]
  IC50: 8.4 µM
MCF7
  IC50: > 133 µM
[3]
  selectivity ratio: > 19.4
[4]
  selectivity ratio: > 15.8

## CO[C@H]1C=C2[C@@H](CC[C@H](OC(=O)c3ccccc3)C2(C)C)[C@]2(C)CC[C@]3(C)[C@@H]([C@H](C)C[C@H](C=C(C)C)OC(=O)c4ccccc4)CC[C@@]3(C)[C@H]12 [KARAVOATE H]
Plasmodium falciparum [1]
  IC50: 36.4 µM
Plasmodium falciparum [2]
  IC50: 30.5 µM
MCF7
  IC50: > 133 µM
[3]
  selectivity ratio: > 3.7
[4]
  selectivity ratio: > 4.4

## CO[C@H]1C=C2[C@@H](CC[C@H](O)C2(C)C)[C@]2(C)CC[C@]3(C)[C@@H]([C@H](C)C[C@H](C=C(C)C)OC(=O)c4ccc([N+](=O)[O-])cc4)CC[C@@]3(C)[C@H]12 [KARAVOATE I]
Plasmodium falciparum [1]
  IC50: 2.6 µM
Plasmodium falciparum [2]
  IC50: 0.5 µM
MCF7
  IC50: > 133 µM
[3]
  selectivity ratio: > 51.4
[4]
  selectivity ratio: > 296

## CO[C@H]1C=C2[C@@H](CC[C@H](OC(=O)c3ccc([N+](=O)[O-])cc3)C2(C)C)[C@]2(C)CC[C@]3(C)[C@@H]([C@H](C)C[C@H](C=C(C)C)OC(=O)c4ccc([N+](=O)[O-])cc4)CC[C@@]3(C)[C@H]12 [KARAVOATE J]
Plasmodium falciparum [1]
  IC50: 18.6 µM
Plasmodium falciparum [2]
  IC50: 20.7 µM
MCF7
  IC50: > 133 µM
[3]
  selectivity ratio: > 7.2
[4]
  selectivity ratio: > 6.43

## CO[C@H]1C=C2[C@@H](CC[C@H](O)C2(C)C)[C@]2(C)CC[C@]3(C)[C@@H]([C@H](C)C[C@H](C=C(C)C)OC(=O)c4ccc(Cl)cc4)CC[C@@]3(C)[C@H]12 [KARAVOATE K]
Plasmodium falciparum [1]
  IC50: 13.3 µM
Plasmodium falciparum [2]
  IC50: 23.3 µM
MCF7
  IC50: > 133 µM
[3]
  selectivity ratio: > 10
[4]
  selectivity ratio: > 5.7

## CO[C@H]1C=C2[C@@H](CC[C@H](OC(=O)c3ccc(Cl)cc3)C2(C)C)[C@]2(C)CC[C@]3(C)[C@@H]([C@H](C)C[C@H](C=C(C)C)OC(=O)c4ccc(Cl)cc4)CC[C@@]3(C)[C@H]12 [KARAVOATE L]
Plasmodium falciparum [1]
  IC50: 22.5 µM
Plasmodium falciparum [2]
  IC50: 66 µM
MCF7
  IC50: > 133 µM
[3]
  selectivity ratio: > 5.9
[4]
  selectivity ratio: > 2

## COc1ccc(C(=O)O[C@@H](C=C(C)C)C[C@@H](C)[C@H]2CC[C@@]3(C)[C@@H]4[C@@H](OC)C=C5[C@@H](CC[C@H](O)C5(C)C)[C@]4(C)CC[C@]23C)cc1 [KARAVOATE M]
Plasmodium falciparum [1]
  IC50: 1.3 µM
Plasmodium falciparum [2]
  IC50: 0.6 µM
MCF7
  IC50: > 133 µM
[3]
  selectivity ratio: > 43.6
[4]
  selectivity ratio: > 215

## COc1ccc(C(=O)O[C@H]2CC[C@@H]3C(=C[C@H](OC)[C@@H]4[C@@]3(C)CC[C@]3(C)[C@@H]([C@H](C)C[C@H](C=C(C)C)OC(=O)c5ccc(OC)cc5)CC[C@@]43C)C2(C)C)cc1 [KARAVOATE N]
Plasmodium falciparum [1]
  IC50: 2.4 µM
Plasmodium falciparum [2]
  IC50: 47.9 µM
MCF7
  IC50: > 133 µM
[3]
  selectivity ratio: > 55.4
[4]
  selectivity ratio: > 2.8

## CO[C@H]1C=C2[C@@H](CC[C@H](O)C2(C)C)[C@]2(C)CC[C@]3(C)[C@@H]([C@H](C)C[C@H](C=C(C)C)OC(=O)/C=C/c4ccccc4)CC[C@@]3(C)[C@H]12 [KARAVOATE O]
Plasmodium falciparum [1]
  IC50: 6.6 µM
Plasmodium falciparum [2]
  IC50: 26.7 µM
MCF7
  IC50: > 133 µM
[3]
  selectivity ratio: > 20.3
[4]
  selectivity ratio: > 5

## CO[C@H]1C=C2[C@@H](CC[C@H](OC(=O)/C=C/c3ccccc3)C2(C)C)[C@]2(C)CC[C@]3(C)[C@@H]([C@H](C)C[C@H](C=C(C)C)OC(=O)/C=C/c4ccccc4)CC[C@@]3(C)[C@H]12 [KARAVOATE P]
Plasmodium falciparum [1]
  IC50: 65.2 µM
Plasmodium falciparum [2]
  IC50: 56.6 µM
MCF7
  IC50: > 133 µM
[3]
  selectivity ratio: > 2
[4]
  selectivity ratio: > 2.4
